Experimental data: ChEMBL document CHEMBL1157364, “Rapamycin reduces CCR5 density levels on CD4 T cells, and this effect results in potentiation of enfuvirtide (T-20) against R5 strains of human immunodeficiency virus type 1 in vitro” (Antimicrob Agents Chemother, 2007)
Active and inactive are the calls of the source. The rule behind the calls is not given here.

Experiments:
[1] = test system: Human immunodeficiency virus 1; experiment: Antiviral activity against HIV1 R5 in human PBMC assessed as fractional inhibition of viral replication at 0.125 nM; assay type: functional
Procedure, shortened: (§1)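 Fixed-ratio combination in PBMC p24 infectivity assays (RAPA pretreatment, MOI 0.001, p24 ELISA day 4). Each drug tested alone in twofold dilutions, RAPA 0.125–2 nM and T-20 2.5–40 nM, and in a 1/20 RAPA/T-20 molar ratio. Median-effect (Chou) analysis gave Dm, m, r, combination index and dose reduction index.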

[2] = test system: Human immunodeficiency virus 1; experiment: Antiviral activity against HIV1 ADA in human PBMC assessed as reduction of p24 antigen levels; assay type: functional, organism-based; conditions: Human immunodeficiency virus 1, ADA
Procedure, shortened: (§2)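 PBMCs cultured 6 days with IL-2 (100 U/ml) plus RAPA, then exposed 2 h to HIV-1 ADA (R5) or IIIb (X4) at MOI 0.001, washed three times with PBS, and kept in IL-2 medium with drugs. p24 in supernatant by ELISA on day 4 after infection. Means ± SD of independent experiments.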

[3] = test system: Human immunodeficiency virus 1; experiment: Antiviral activity against HIV1 R5 in human PBMC assessed as fractional inhibition of viral replication at 0.250 nM; assay type: functional; procedure, shortened: as §1
[4] = test system: Human immunodeficiency virus 1; experiment: Antiviral activity against HIV1 R5 in human PBMC assessed as fractional inhibition of viral replication at 0.5 nM; assay type: functional; procedure, shortened: as §1
[5] = test system: Human immunodeficiency virus 1; experiment: Antiviral activity against HIV1 R5 in human PBMC assessed as fractional inhibition of viral replication at 2 nM; assay type: functional; procedure, shortened: as §1
PBMC [6] = experiment: Reduction of CCR5 density on human sPBMC at 0.1 to 1 nM after 6 days by quantitative fluorescence-activated cell sorting; assay type: functional, cell-based
Procedure, shortened: (§3)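 PBMCs cultured 6 days with IL-2 and RAPA. Blocked 30 min at room temperature (PBS with 2% human serum, 5% horse serum, 0.1% azide), then stained 30 min with PE antibodies. Surface molecules per cell from FL-2 by Quantibrite-PE bead regression, PE/antibody ratio 1:1. Means ± SD from seven donors; Student's t test versus untreated.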

PBMC [7] = experiment: Reduction of CD4 density on human PBMC at 1 nM after 6 days by quantitative fluorescence-activated cell sorting; assay type: functional; design: scale not given: the % may be the effect or the level left; procedure, shortened: as §3
PBMC [8] = experiment: Effect on cell viability of human PBMC pretreated for 14 days by trypan blue staining; conditions: 336 h
[9] = test system: Human immunodeficiency virus 1; experiment: Antiviral activity against HIV1 X4 assessed as inhibition of cell-cell fusion between X4-envelope expressing HEK293T cells and CD8 depleted human PBMCs pretreated for 6 days; assay type: functional, organism-based; conditions: Human immunodeficiency virus 1, X4, HEK-293T
Procedure, shortened: (§4)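 Target cells were CD8-depleted PBMCs pretreated 6 days with RAPA and labeled with calcein-AM. Effectors were 293T cells transfected with JRFL (R5) or HXB2 (X4) Env plus Rev, loaded with CMTMR on day 2. Cells cocultured 1:3 ± T-20 for 2.5 h at 37°C in HEPES-DMEM pH 7.2 with BSA 1 mg/ml. Double-positive cells scored by microscopy, ≥100 cells, normalized to no-T-20 fusion. EC50 from F = 100/(1 + Ci/EC50).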

PBMC [10] = experiment: Effect on cell viability of human PBMC at 0.03 to 1 nM after 14 days by trypan blue staining; assay type: cell-based; conditions: 336 h, 0.001 µM
Procedure, shortened: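 PBMCs cultured with IL-2 and RAPA for 14 days; viability by trypan blue staining. Means ± SD from seven donors.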

[11] = test system: Human immunodeficiency virus 1; experiment: Antiviral activity against HIV1 R5 in human PBMC assessed as fractional inhibition of viral replication; assay type: functional, organism-based; conditions: Human immunodeficiency virus 1, R5; procedure, shortened: as §1
[12] = test system: Human immunodeficiency virus 1; experiment: Antiviral activity against HIV1 R5 in human PBMC assessed as fractional inhibition of viral replication at 1 nM; assay type: functional; procedure, shortened: as §1
[13] = test system: Human immunodeficiency virus 1; experiment: Antiviral activity against HIV1 ADA in human PBMC assessed as reduction of p24 antigen levels after 4 days of infection; assay type: functional, organism-based; procedure, shortened: as §2
[14] = test system: Human immunodeficiency virus 1; experiment: Antiviral activity against HIV1 R5 assessed as inhibition of cell-cell fusion between R5-envelope expressing HEK293T cells and CD8 depleted human PBMCs pretreated for 6 days; assay type: functional, organism-based; conditions: Human immunodeficiency virus 1, R5, HEK-293T; procedure, shortened: as §4
PBMC [15] = experiment: Reduction of CXCR4 density on human PBMC at 0.1 to 1 nM after 6 days by quantitative fluorescence-activated cell sorting; assay type: functional, cell-based; procedure, shortened: as §3
[16] = test system: Human immunodeficiency virus 1; experiment: Antiviral activity against HIV1 R5 in human PBMC assessed as fractional inhibition of viral replication at 5 nM; assay type: functional; procedure, shortened: as §1
[17] = test system: Human immunodeficiency virus 1; experiment: Antiviral activity against HIV1 R5 in human PBMC assessed as fractional inhibition of viral replication at 40 nM; assay type: functional; procedure, shortened: as §1
[18] = test system: Human immunodeficiency virus 1; experiment: Antiviral activity against HIV1 X4 in human PBMC assessed as reduction of p24 antigen levels; assay type: functional, organism-based; conditions: Human immunodeficiency virus 1, X4; procedure, shortened: as §2
[19] = test system: Human immunodeficiency virus 1; experiment: Antiviral activity against HIV1 R5 in human PBMC assessed as fractional inhibition of viral replication at 20 nM; assay type: functional; procedure, shortened: as §1
[20] = test system: Human immunodeficiency virus 1; experiment: Antiviral activity against HIV1 R5 in human PBMC assessed as fractional inhibition of viral replication at 2.5 nM; assay type: functional; procedure, shortened: as §1
[21] = test system: Human immunodeficiency virus 1; experiment: Antiviral activity against HIV1 R5 in human PBMC assessed as fractional inhibition of viral replication at 10 nM; assay type: functional; procedure, shortened: as §1

Question: For `CO[C@H]1C[C@@H]2CC[C@@H](C)[C@@](O)(O2)C(=O)C(=O)N2CCCC[C@H]2C(=O)O[C@H]([C@H](C)C[C@@H]2CC[C@@H](O)[C@H](OC)C2)CC(=O)[C@H](C)/C=C(\C)[C@@H](O)[C@@H](OC)C(=O)[C@H](C)C[C@H](C)/C=C/C=C/C=C/1C` [SIROLIMUS], which Activity [1] is on record?
Answer: 0.34

Question: And the EC50 [2]?
Answer: 0.15 nM

Question: What about the Activity [3] of the same compound?
Answer: 0.66

Question: And the Activity [4]?
Answer: 0.78

Question: What about the Activity [5] of the same compound?
Answer: 0.92

Question: And the Activity (PBMC [6])?
Answer: Active

Question: What about the Activity (PBMC [7]) of the same compound?
Answer: 15%

Question: And the Activity (PBMC [8])?
Answer: Non-toxic

Question: What about the EC50 [9] of the same compound?
Answer: 1.3 nM

Question: What about the Activity (PBMC [10]) of the same compound?
Answer: Non-toxic

Question: And the EC50 [11]?
Answer: 0.18 nM

Question: And the Activity [12]?
Answer: 0.85

Question: What about the Activity [13] of the same compound?
Answer: Active

Question: And the EC50 [14]?
Answer: 0.1 nM

Question: And the Activity (PBMC [15])?
Answer: inactive

Question: Which results are given for enfuvirtide?
Answer: Activity [16]: 0.24; Activity [17]: 0.73; EC50 [18]: 2.5 nM; EC50 [2]: 10 nM; Activity [19]: 0.57; Activity [20]: 0.23; Activity [21]: 0.5; EC50 [11]: 12.9 nM
